ChEMBL document CHEMBL1147655, “Design and synthesis of 8-octyl-benzolactam-V9, a selective activator for protein kinase C epsilon and eta” (J Med Chem, 2006)

Experiments:
[1] = target: T1, Protein kinase C alpha type (Homo sapiens, UniProt P17252); experiment: Displacement of [3H]phorbol 12,13-dibutyrate from PKC alpha-C1A
[2] = target: T2, Protein kinase C epsilon type (Homo sapiens) (UniProt Q02156); experiment: Induction of GFP-tagged PKC epsilon translocation in HeLa cells measured as ratio of fluorescence intensity in plasma membrane to cytosol at 10 uM; format: cell-based
T2 sequence (whole entry): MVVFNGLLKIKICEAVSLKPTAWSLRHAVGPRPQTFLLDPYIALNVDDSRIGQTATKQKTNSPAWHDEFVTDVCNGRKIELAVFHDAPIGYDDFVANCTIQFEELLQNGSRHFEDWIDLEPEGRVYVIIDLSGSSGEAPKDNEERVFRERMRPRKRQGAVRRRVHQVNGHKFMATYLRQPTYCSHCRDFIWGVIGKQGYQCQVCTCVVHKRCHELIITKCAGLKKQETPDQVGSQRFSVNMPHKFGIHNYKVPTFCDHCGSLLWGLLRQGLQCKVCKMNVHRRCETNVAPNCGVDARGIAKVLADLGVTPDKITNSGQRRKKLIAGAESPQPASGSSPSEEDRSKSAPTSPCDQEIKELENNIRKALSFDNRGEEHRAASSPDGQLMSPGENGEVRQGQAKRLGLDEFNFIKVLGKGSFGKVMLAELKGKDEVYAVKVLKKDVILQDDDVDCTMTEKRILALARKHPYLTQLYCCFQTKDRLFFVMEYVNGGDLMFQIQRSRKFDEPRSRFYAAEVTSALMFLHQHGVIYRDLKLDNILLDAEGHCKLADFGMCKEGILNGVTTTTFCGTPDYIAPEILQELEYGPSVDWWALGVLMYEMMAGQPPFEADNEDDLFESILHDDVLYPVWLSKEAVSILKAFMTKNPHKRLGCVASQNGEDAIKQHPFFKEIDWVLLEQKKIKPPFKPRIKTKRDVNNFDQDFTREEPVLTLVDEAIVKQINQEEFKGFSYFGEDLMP
Outline: (§1)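 HeLa cells transfected with GFP-fused PKC isozyme, cultured 16-48 h, then medium switched to HEPES buffer (135 mM NaCl, 5.4 mM KCl, 1 mM MgCl2, 1.8 mM CaCl2, 5 mM HEPES, 10 mM glucose, pH 7.3). Compound added at stated final concentration, 37 °C; confocal time series (488 nm excitation, 505-550 nm emission). R = membrane/mean cytosolic intensity from line profiles; maximum R reported, SD of at least three measurements.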

[3] = target: T3, Protein kinase C gamma type (Homo sapiens, UniProt P05129); experiment: Displacement of [3H]phorbol 12,13-dibutyrate from PKC gamma-C1B
[4] = target: T3, Protein kinase C gamma type; experiment: Displacement of [3H]phorbol 12,13-dibutyrate from PKC gamma-C1A
[5] = target: T4, Protein kinase C eta type (Homo sapiens, UniProt P24723); experiment: Induction of GFP-tagged PKC eta translocation in HeLa cells measured as ratio of fluorescence intensity in plasma membrane to cytosol at 10 uM; format: cell-based; outline: as §1
[6] = target: T2, Protein kinase C epsilon type (Homo sapiens); experiment: Induction of GFP-tagged PKC epsilon translocation in HeLa cells measured as ratio of fluorescence intensity in plasma membrane to cytosol at 0.5 uM; format: cell-based; outline: as §1
[7] = target: T5, Protein kinase C delta type (Homo sapiens, UniProt Q05655); experiment: Induction of GFP-tagged PKC delta translocation in HeLa cells measured as ratio of fluorescence intensity in plasma membrane to cytosol at 10 uM; format: cell-based; outline: as §1
Target sequence in this assay (Q05655 whole entry, looked up): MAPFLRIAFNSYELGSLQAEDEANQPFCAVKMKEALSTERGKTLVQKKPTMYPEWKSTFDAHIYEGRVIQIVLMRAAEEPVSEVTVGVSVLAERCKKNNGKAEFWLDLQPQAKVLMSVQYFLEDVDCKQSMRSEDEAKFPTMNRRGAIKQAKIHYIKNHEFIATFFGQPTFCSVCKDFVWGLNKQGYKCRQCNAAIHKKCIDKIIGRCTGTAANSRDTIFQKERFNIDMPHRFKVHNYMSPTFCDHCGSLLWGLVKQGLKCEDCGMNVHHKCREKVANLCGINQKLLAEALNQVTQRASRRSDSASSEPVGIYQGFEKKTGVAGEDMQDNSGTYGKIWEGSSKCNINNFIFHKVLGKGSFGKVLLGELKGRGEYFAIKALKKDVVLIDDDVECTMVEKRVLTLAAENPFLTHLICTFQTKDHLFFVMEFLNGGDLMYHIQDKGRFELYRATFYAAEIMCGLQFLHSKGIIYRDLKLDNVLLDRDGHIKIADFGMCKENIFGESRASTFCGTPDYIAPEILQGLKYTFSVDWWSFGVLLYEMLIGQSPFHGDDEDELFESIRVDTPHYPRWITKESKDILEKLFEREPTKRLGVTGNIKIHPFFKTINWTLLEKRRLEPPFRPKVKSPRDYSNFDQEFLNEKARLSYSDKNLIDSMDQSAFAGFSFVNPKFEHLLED

[8] = target: T4, Protein kinase C eta type; experiment: Displacement of [3H]phorbol 12,13-dibutyrate from PKC eta-C1A
[9] = target: T6, Protein kinase C epsilon type (Homo sapiens, UniProt Q02156); experiment: Displacement of [3H]phorbol 12,13-dibutyrate from PKC epsilon-C1B
T6 sequence (Q02156 whole entry): T2 sequence (whole entry)

[10] = target: T3, Protein kinase C gamma type; experiment: Induction of GFP-tagged PKC gamma translocation in HeLa cells measured as ratio of fluorescence intensity in plasma membrane to cytosol at 10 uM; format: cell-based; outline: as §1
[11] = target: T4, Protein kinase C eta type; experiment: Displacement of [3H]phorbol 12,13-dibutyrate from PKC eta-C1B
[12] = target: T7, Protein kinase C beta type (Homo sapiens, UniProt P05771); experiment: Induction of GFP-tagged PKC beta translocation in HeLa cells measured as ratio of fluorescence intensity in plasma membrane to cytosol at 10 uM; format: cell-based; outline: as §1
Target sequence in this assay (P05771 2-671 limits assumed): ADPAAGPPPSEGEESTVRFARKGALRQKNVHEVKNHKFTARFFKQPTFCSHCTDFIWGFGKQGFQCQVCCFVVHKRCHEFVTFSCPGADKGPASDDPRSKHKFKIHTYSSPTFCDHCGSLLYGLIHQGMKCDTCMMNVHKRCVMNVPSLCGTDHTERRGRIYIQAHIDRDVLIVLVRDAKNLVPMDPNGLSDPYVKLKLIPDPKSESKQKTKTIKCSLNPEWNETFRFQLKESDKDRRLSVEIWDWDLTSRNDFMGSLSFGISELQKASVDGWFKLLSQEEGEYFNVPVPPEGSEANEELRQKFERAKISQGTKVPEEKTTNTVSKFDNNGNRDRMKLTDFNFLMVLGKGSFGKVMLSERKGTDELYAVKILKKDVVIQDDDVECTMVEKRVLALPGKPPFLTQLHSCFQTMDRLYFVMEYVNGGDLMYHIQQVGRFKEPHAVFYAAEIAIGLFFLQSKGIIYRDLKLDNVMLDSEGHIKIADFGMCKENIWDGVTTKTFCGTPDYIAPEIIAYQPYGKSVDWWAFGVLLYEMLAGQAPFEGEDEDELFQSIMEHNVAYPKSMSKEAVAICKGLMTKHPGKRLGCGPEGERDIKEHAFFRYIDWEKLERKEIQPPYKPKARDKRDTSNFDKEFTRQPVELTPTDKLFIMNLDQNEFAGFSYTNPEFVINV

[13] = target: T5, Protein kinase C delta type; experiment: Displacement of [3H]phorbol 12,13-dibutyrate from PKC delta-C1B
[14] = target: T2, Protein kinase C epsilon type (Homo sapiens); experiment: Induction of GFP-tagged PKC epsilon translocation in HeLa cells measured as ratio of fluorescence intensity in plasma membrane to cytosol at 1 uM; format: cell-based; outline: as §1
[15] = target: T1, Protein kinase C alpha type; experiment: Induction of GFP-tagged PKC alpha translocation in HeLa cells measured as ratio of fluorescence intensity in plasma membrane to cytosol at 10 uM; format: cell-based; outline: as §1
[16] = target: T5, Protein kinase C delta type; experiment: Displacement of [3H]phorbol 12,13-dibutyrate from PKC delta-C1A
[17] = target: T6, Protein kinase C epsilon type; experiment: Displacement of [3H]phorbol 12,13-dibutyrate from PKC epsilon-C1A
[18] = target: T7, Protein kinase C beta type; experiment: Displacement of [3H]phorbol 12,13-dibutyrate from PKC beta-C1A
Target sequence in this assay (P05771 whole entry): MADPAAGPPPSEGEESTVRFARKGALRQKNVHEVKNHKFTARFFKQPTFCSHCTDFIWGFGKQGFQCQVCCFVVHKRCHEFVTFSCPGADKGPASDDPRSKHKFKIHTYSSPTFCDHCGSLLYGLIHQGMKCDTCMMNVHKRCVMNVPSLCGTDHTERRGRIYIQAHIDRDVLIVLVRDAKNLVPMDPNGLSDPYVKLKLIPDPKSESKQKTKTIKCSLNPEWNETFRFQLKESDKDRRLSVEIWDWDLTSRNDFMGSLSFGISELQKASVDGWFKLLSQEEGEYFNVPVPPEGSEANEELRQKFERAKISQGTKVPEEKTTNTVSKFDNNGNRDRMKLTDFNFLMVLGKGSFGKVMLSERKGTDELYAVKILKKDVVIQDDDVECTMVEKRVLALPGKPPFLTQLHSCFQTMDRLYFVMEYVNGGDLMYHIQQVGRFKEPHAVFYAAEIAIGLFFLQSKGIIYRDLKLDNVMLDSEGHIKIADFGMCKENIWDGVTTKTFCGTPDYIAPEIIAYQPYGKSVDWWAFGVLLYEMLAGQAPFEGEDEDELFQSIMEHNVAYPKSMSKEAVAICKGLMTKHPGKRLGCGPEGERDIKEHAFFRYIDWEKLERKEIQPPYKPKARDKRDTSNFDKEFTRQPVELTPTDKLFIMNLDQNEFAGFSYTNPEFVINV

[19] = target: Protein kinase C theta type (Homo sapiens, UniProt Q04759); experiment: Displacement of [3H]phorbol 12,13-dibutyrate from PKC theta-C1B
[20] = target: T1, Protein kinase C alpha type; experiment: Displacement of [3H]phorbol 12,13-dibutyrate from PKC alpha-C1B
[21] = target: T4, Protein kinase C eta type; experiment: Induction of GFP-tagged PKC eta translocation in HeLa cells measured as ratio of fluorescence intensity in plasma membrane to cytosol at 1 uM; format: cell-based; outline: as §1
[22] = target: T7, Protein kinase C beta type; experiment: Displacement of [3H]phorbol 12,13-dibutyrate from PKC beta-C1B
Target sequence in this assay (P05771 whole entry): as above

[23] = target: T4, Protein kinase C eta type; experiment: Induction of GFP-tagged PKC eta translocation in HeLa cells measured as ratio of fluorescence intensity in plasma membrane to cytosol at 0.5 uM; format: cell-based; outline: as §1
[24] = target: T5, Protein kinase C delta type; experiment: Induction of GFP-tagged PKC delta translocation in HeLa cells measured as ratio of fluorescence intensity in plasma membrane to cytosol at 1 uM; format: cell-based; outline: as §1
Target sequence in this assay (Q05655 whole entry, looked up): as the sequence (Q05655 whole entry, looked up) above

[25] = target: T1, Protein kinase C alpha type; experiment: Induction of GFP-tagged PKC alpha translocation in HeLa cells measured as ratio of fluorescence intensity in plasma membrane to cytosol at 1 uM; format: cell-based; outline: as §1
[26] = target: T7, Protein kinase C beta type; experiment: Induction of GFP-tagged PKC beta translocation in HeLa cells measured as ratio of fluorescence intensity in plasma membrane to cytosol at 0.5 uM; format: cell-based; outline: as §1
Target sequence in this assay (P05771 2-671 limits assumed): as the sequence (P05771 2-671 limits assumed) above

[27] = target: T3, Protein kinase C gamma type; experiment: Induction of GFP-tagged PKC gamma translocation in HeLa cells measured as ratio of fluorescence intensity in plasma membrane to cytosol at 1 uM; format: cell-based; outline: as §1
[28] = target: T7, Protein kinase C beta type; experiment: Induction of GFP-tagged PKC beta translocation in HeLa cells measured as ratio of fluorescence intensity in plasma membrane to cytosol at 1 uM; format: cell-based; outline: as §1
Target sequence in this assay (P05771 2-671 limits assumed): as the sequence (P05771 2-671 limits assumed) above

T4 sequence (P24723 whole entry): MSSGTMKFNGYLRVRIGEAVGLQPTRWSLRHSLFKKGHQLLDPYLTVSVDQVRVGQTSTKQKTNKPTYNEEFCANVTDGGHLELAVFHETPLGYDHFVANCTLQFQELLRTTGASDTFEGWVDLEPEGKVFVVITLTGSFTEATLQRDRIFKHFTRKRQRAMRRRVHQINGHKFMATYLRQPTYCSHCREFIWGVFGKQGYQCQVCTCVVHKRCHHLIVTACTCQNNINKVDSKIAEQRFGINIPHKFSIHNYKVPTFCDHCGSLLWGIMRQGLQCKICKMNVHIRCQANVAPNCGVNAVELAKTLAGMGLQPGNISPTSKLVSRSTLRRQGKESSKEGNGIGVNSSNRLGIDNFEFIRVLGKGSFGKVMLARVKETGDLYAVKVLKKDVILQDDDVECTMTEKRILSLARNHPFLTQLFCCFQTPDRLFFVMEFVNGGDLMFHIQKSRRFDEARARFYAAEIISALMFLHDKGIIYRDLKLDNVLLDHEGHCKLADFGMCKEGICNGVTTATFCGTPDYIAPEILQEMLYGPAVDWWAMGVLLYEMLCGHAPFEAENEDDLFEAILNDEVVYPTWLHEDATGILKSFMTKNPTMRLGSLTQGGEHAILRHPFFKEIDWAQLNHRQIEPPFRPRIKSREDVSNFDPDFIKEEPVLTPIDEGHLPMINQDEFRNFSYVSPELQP

SMILES: CCCCCCCCc1cccc2c1CC[C@@H](CO)NC(=O)[C@H](C(C)C)N2C
- Ki [1]: > 10 µM
- Ratio [2]: 1.96
- Ki [3]: 5.2 µM
- Ki [4]: > 10 µM
- Ratio [5]: 1.72
- Ratio [6]: 1.65
- Ratio [7]: 0.95
- Ki [8]: > 10 µM
- Ki [9]: 510 nM
- Ratio [10]: 0.97
- Ki [11]: 144 nM
- Ratio [12]: 0.97
- Ki [13]: 216 nM
- Ratio [14]: 1.66
- Ratio [15]: 0.98
- Ki [16]: > 10 µM
- Ki [17]: > 10 µM
- Ki [18]: > 10 µM
- Ki [19]: 290 nM
- Ki [20]: > 10 µM
- Ratio [21]: 1.46
- Ki [22]: > 10 µM
- Ratio [23]: 0.97

SMILES: CCCCCCN1C[C@H]2C[C@@H](CO)NC(=O)[C@H](C(C)C)N(C)c3cccc1c32
- Ratio [2]: 4.29
- Ratio [24]: 0.9
- Ratio [5]: 1.92
- Ratio [6]: 2.42
- Ratio [7]: 2.41
- Ratio [10]: 1.53
- Ratio [25]: 0.97
- Ratio [12]: 2.38
- Ratio [14]: 2.73
- Ratio [26]: 0.95
- Ratio [15]: 1.79
- Ratio [27]: 0.96
- Ratio [21]: 1.84
- Ratio [28]: 2.39
- Ratio [23]: 1.01
